Data taken from paper PMC9064899 (The FEBS journal, 2021).
Substitutions are numbered along the chain they refer to.

Experiments:
[1] = target: T1, UBIAD1 (Homo sapiens, UniProt Q9Y5Z9); assay: UBIAD1 activity with exogenous isoprenyl pyrophosphates in statin-blocked cells; assay type: cell-based; conditions: 1 μM vitamin K3, 10 μM atorvastatin or simvastatin, 20 μM GPP, FPP or GGPP
T1 sequence (Q9Y5Z9 1-338): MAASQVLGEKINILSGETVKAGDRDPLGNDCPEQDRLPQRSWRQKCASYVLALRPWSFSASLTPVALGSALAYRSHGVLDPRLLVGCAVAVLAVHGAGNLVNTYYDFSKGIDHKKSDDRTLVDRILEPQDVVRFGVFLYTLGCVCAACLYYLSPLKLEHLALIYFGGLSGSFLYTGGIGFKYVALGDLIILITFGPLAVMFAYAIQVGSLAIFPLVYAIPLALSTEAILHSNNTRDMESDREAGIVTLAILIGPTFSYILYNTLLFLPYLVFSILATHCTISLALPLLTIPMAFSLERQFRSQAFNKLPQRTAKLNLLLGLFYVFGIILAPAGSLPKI
Summary of the method: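 FIXgla-PC/HEK293 reporter cells were pre-incubated for 12 h with 10 μM atorvastatin or simvastatin to block endogenous isoprenyl pyrophosphate. Medium then contained 1 μM vitamin K3, statin (10 μM) and 20 μM GPP, FPP or GGPP as side-chain substrate. Carboxylated FIXgla-PC was quantified by ELISA and normalized to GGPP (100%). Mean ± SD, n=3 independent experiments.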

[2] = test system: UBIAD1-deficient FIXgla-PC/HEK293 reporter cells; assay: VKD carboxylation of FIXgla-PC supported by K vitamins in UBIAD1-knockout cells; assay type: cell-based, human; conditions: for support of VKD carboxylation of reporter protein: UBIAD1-deficient (knockout) FIXgla-PC/HEK293 cells
Summary of the method: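 Ubiad1-knockout FIXgla-PC/HEK293 reporter cells were cultured for 24 h with increasing concentrations of vitamin K1, MK-4, vitamin K3, or menaquinones with 1–4 or 7 isoprene units. K vitamin stocks were made in polyethoxylated castor oil. Carboxylated FIXgla-PC was determined by ELISA, and half-maximal stimulation concentration (EC50) came from curve fitting. Mean ± SD.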

[3] = test system: FIXgla-PC/HEK293 reporter cells; assay: VKD carboxylation of reporter protein FIXgla-PC supported by K vitamins; assay type: cell-based, human; conditions: intact FIXgla-PC/HEK293 cells, 0.015 nM to 1000 nM, 24 hours
Summary of the method: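 Intact FIXgla-PC/HEK293 cells (stable reporter: protein C with factor IX Gla domain) were grown in DMEM/F12 with 10% FBS. They were incubated for 24 h with vitamin K1, MK-4, vitamin K3 or MK-1/2/3/4/7 at 0.015 nM to 1000 nM, from stocks in polyethoxylated castor oil. Carboxylated reporter was measured by ELISA (anti-carboxylated FIXgla capture, HRP anti-protein C, ABTS).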

[4] = test system: mutant zebrafish; conditions: L65Q mutant zebrafish; cited from earlier work
[5] = test system: kidneys; conditions: kidneys of atorvastatin-treated mice; cited from earlier work
[6] = test system: FIXgla-PC/HEK293 reporter cells; assay: Inhibition of vitamin K3-supported VKD carboxylation; assay type: cell-based, human; conditions: 1 μM vitamin K3 as substrate, 24 hours
Summary of the method: (§1)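 HEK293 cells stably expressing FIXgla-PC (protein C whose Gla domain is replaced by that of factor IX), grown in DMEM/F12 with 10% FBS. Vitamin K stocks are made in polyethoxylated castor oil. Cells are cultured with vitamin K for 24 h. The medium is collected and used directly in an ELISA for carboxylated FIXgla-PC, with an anti-carboxylated FIX Gla-domain mAb, HRP anti-protein C and ABTS substrate.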

[7] = test system: FIXgla-PC/HEK293 reporter cells; assay: Inhibition of vitamin K1-supported VKD carboxylation; assay type: cell-based, human; conditions: 5 μM vitamin K1 as substrate, 24 hours
Summary of the method: as §1

[8] = target: T2, UBIAD1 K181A (Homo sapiens, UniProt Q9Y5Z9, K181A); assay: GGPP recognition by UBIAD1 variant; assay type: cell-based; conditions: 1 μM vitamin K3, statin-blocked mevalonate pathway
T2 sequence (Q9Y5Z9 1-338 K181A): T1 sequence (Q9Y5Z9 1-338) with K181A
Summary of the method: (§2)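 Ubiad1-knockout FIXgla-PC/HEK293 cells were transiently transfected with wild-type or mutant UBIAD1. At 24 h they were pre-treated with 10 μM atorvastatin for 3 h. They were then given 1 μM vitamin K3, 10 μM atorvastatin and increasing GGPP for 24 h. Carboxylated FIXgla-PC was read by ELISA, and GGPP EC50 came from a curve fit. Mean ± SD.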

[9] = target: T3, UBIAD1 G186R (Homo sapiens, UniProt Q9Y5Z9, G186R); assay: GGPP recognition by UBIAD1 variant; assay type: cell-based; conditions: 1 μM vitamin K3, statin-blocked mevalonate pathway
T3 sequence (Q9Y5Z9 1-338 G186R): T1 sequence (Q9Y5Z9 1-338) with G186R
Summary of the method: as §2

SMILES: CC(C)=CCC/C(C)=C/COP(=O)(O)OP(=O)(O)O [GPP, geranyl pyrophosphate]
- support of VKD carboxylation as side chain source [1]: support VKD carboxylation

SMILES: CC(C)=CCC1=C(C)C(=O)c2ccccc2C1=O [MK-1]
- support of VKD carboxylation of reporter protein [2]: unable to support VKD carboxylation

SMILES: CC(C)=CCC/C(C)=C/CC/C(C)=C/CC/C(C)=C/CC/C(C)=C/CC/C(C)=C/CC/C(C)=C/CC1=C(C)C(=O)c2ccccc2C1=O [MK-7]
- support of VKD carboxylation of reporter protein [3]: efficiently support VKD carboxylation
- carboxylation efficiency relative to MK-4 ([2]; MK-7 higher than MK-4): about 3 fold
- EC50 ([2]; read-out: EC50 (half-maximal stimulation concentration) of K vitamins for VKD carboxylation, UBIAD1-deficient FIXgla-PC/HEK293 cells): 2.3 nM

SMILES: CC1=C(C/C=C(\C)CCC[C@H](C)CCC[C@H](C)CCCC(C)C)C(=O)c2ccccc2C1=O [vitamin K1, phylloquinone]
- rescue of the vascular phenotype [4]: 6%
- support of VKD carboxylation of reporter protein [2]: efficiently support VKD carboxylation

SMILES: CC(C)c1c(C(=O)Nc2ccccc2)c(-c2ccccc2)c(-c2ccc(F)cc2)n1CC[C@@H](O)C[C@@H](O)CC(=O)O [atorvastatin]
- reduction of MK-4 production [5]: ~ 45%
- inhibition of VKD carboxylation [6]: dose-response inhibition of VKD carboxylation
- effect on vitamin K1-supported carboxylation [7]: do not affect vitamin K1-supported carboxylation

SMILES: CC(C)=CCC/C(C)=C/CC/C(C)=C/CC/C(C)=C/CC1=C(C)C(=O)c2ccccc2C1=O [MK-4, menaquinone-4]
- support of VKD carboxylation of reporter protein [3]: efficiently support VKD carboxylation
- rescue of the vascular phenotype [4]: 58%
- support of VKD carboxylation of reporter protein [2]: efficiently support VKD carboxylation

SMILES: CCC(C)(C)C(=O)O[C@H]1C[C@@H](C)C=C2C=C[C@H](C)[C@H](CC[C@@H]3C[C@@H](O)CC(=O)O3)[C@H]21 [simvastatin]
- inhibition of VKD carboxylation [6]: dose-response inhibition of VKD carboxylation
- effect on vitamin K1-supported carboxylation [7]: do not affect vitamin K1-supported carboxylation

SMILES: CC(C)=CCC/C(C)=C/CC/C(C)=C/COP(=O)(O)OP(=O)(O)O [FPP, farnesyl pyrophosphate]
- support of VKD carboxylation as side chain source [1]: support VKD carboxylation

SMILES: CC(C)=CCC/C(C)=C/CC/C(C)=C/CC/C(C)=C/COP(=O)(O)OP(=O)(O)O [GGPP, geranylgeranyl pyrophosphate]
- increase of EC50 value of GGPP vs wild-type [8]: 5 fold
- support of VKD carboxylation as side chain source [1]: support VKD carboxylation
- increase of EC50 value of GGPP vs wild-type [9]: 5 fold
